Source: ChEMBL document CHEMBL4152260, “Design, synthesis and biological evaluation of novel quinazoline-2,4-diones conjugated with different amino acids as potential chitin synthase inhibitors” (Eur J Med Chem, 2018)
≈ marks a conversion by molar mass, not a printed value.

Tests used:
Aspergillus fumigatus [1] = experiment: Antifungal activity against Aspergillus fumigatus GIMCC 3.19 measured after 24 hrs; format: functional; details: GIMCC 3.19, 24 h
Cryptococcus neoformans [2] = experiment: Antifungal activity against Cryptococcus neoformans ATCC 32719 measured after 24 hrs; format: functional; details: ATCC 32719, 24 h
Aspergillus flavus [3] = experiment: Antifungal activity against Aspergillus flavus ATCC 16870 measured after 24 hrs; format: functional; details: ATCC 16870, 24 h
Candida albicans [4] = experiment: Antifungal activity against Candida albicans ATCC 76615 measured after 24 hrs; format: functional; details: ATCC 76615, 24 h
Saccharomyces cerevisiae = experiment: Inhibition of yeast chitin synthase at 300 ug/ml using UDP-GlcNAc as substrate measured after 1 hr relative to control
How it was run: (§1)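 Membrane CHS from S. cerevisiae CGMCC2.145 (YPAD, 30 °C, 48 h; sonication; 55000 g pellet in Tris/33% glycerol). Wells coated with WGA and blocked with BSA. Reaction in pH 6.8 Tris-maleate with 40 mM GlcNAc, 2 mM UDP-GlcNAc, 37 °C, 1 h. Product detected with WGA-HRP and TMB/H2O2, A450. Test solutions 300–18.75 μg/mL. Inhibition = (B0−Bn)/(B0−OD0); IC50 from log c plot.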

Cryptococcus neoformans [5] = experiment: Antifungal activity against Cryptococcus neoformans ATCC 32719 measured after 48 hrs by two-dimensional broth microdilution checkboard method; format: functional; details: ATCC 32719, 48 h
How it was run: (§2)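 MICs of each agent alone re-determined in the checkerboard run. Two-dimensional broth microdilution per CLSI M27-A3, 35 °C for 48 h, each test performed twice (duplicate).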

Aspergillus fumigatus [6] = experiment: Antifungal activity against Aspergillus fumigatus GIMCC 3.19 measured after 48 hrs by two-dimensional broth microdilution checkboard method; format: functional; details: GIMCC 3.19, 48 h; how it was run: as §2
Aspergillus flavus [7] = experiment: Antifungal activity against Aspergillus flavus ATCC 16870 measured after 48 hrs by two-dimensional broth microdilution checkboard method; format: functional; details: ATCC 16870, 48 h; how it was run: as §2
Candida albicans [8] = experiment: Antifungal activity against Candida albicans ATCC 76615 measured after 48 hrs by two-dimensional broth microdilution checkboard method; format: functional; details: ATCC 76615, 48 h; how it was run: as §2
[9] = Inhibition of yeast chitin synthase using UDP-GlcNAc as substrate measured after 1 hr; parameters: species or system Saccharomyces cerevisiae; how it was run: as §1

Structure (SMILES) | MIC (Aspergillus fumigatus [1]) [µM] | MIC (Cryptococcus neoformans [2]) [µM] | MIC (Aspergillus flavus [3]) [µM] | MIC (Candida albicans [4]) [µM] | inhibition (Saccharomyces cerevisiae) [%] | MIC (Cryptococcus neoformans [5]) [µM] | MIC (Aspergillus fumigatus [6]) [µM] | MIC (Aspergillus flavus [7]) [µM] | MIC (Candida albicans [8]) [µM] | IC50 [9] [µM]
C[C@@H](NC(=O)Cn1c(=O)c2ccccc2n(C)c1=O)C(=O)O | 830 (≈ 253 µg/mL) | 830 (≈ 253 µg/mL) | 830 (≈ 253 µg/mL) | 1670 (≈ 510 µg/mL) | 47.8 | – | – | – | – | –
OC(Cn1cncn1)(Cn1cncn1)c1ccc(F)cc1F [FLUCONAZOLE] | 50 (≈ 15.3 µg/mL) | 100 (≈ 30.6 µg/mL) | 100 (≈ 30.6 µg/mL) | 200 (≈ 61.3 µg/mL) | – | 104 (≈ 31.9 µg/mL) | 209 (≈ 64 µg/mL) | 104 (≈ 31.9 µg/mL) | 104 (≈ 31.9 µg/mL) | –
Cn1c(=O)n(CC(=O)NCCCC(=O)O)c(=O)c2ccccc21 | 800 (≈ 255 µg/mL) | 800 (≈ 255 µg/mL) | 1600 (≈ 511 µg/mL) | 1600 (≈ 511 µg/mL) | 68.2 | – | – | – | – | 300
CC(C)[C@H](NC(=O)Cn1c(=O)c2ccccc2n(C)c1=O)C(=O)O | 760 (≈ 253 µg/mL) | 760 (≈ 253 µg/mL) | > 1530 | > 1530 | 18.5 | – | – | – | – | –
Cn1c(=O)n(CC(=O)NCCC(=O)O)c(=O)c2ccccc21 | 830 (≈ 253 µg/mL) | 830 (≈ 253 µg/mL) | 1670 (≈ 510 µg/mL) | 1670 (≈ 510 µg/mL) | 47.5 | – | – | – | – | –
Cn1c(=O)n(CC(=O)NCC(=O)O)c(=O)c2ccccc21 | > 1750 | 870 (≈ 253 µg/mL) | 870 (≈ 253 µg/mL) | > 1750 | 22.6 | – | – | – | – | –
CSCC[C@H](NC(=O)Cn1c(=O)c2ccccc2n(C)c1=O)C(=O)O | 1400 (≈ 512 µg/mL) | 700 (≈ 256 µg/mL) | > 1400 | > 1400 | 43.1 | – | – | – | – | –
